Reference: ChEMBL document CHEMBL5674880 (PLoS One, 2018)

Legend:
A-431 = experiment: Antiproliferative activity against human A-431 cells after 10 days; format: functional, cell-based; conditions: A-431, 240 h
Outline: (§1)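 Tested as part of a 240-line cancer cell panel (Eurofins Oncopanel); all lines were mycoplasma-negative and STR-verified. Cells were exposed to a compound concentration series in 2D culture for 10 days. The highest concentration was 10 μM or 25 μM, depending on the inhibitor. Antiproliferative IC50 was derived from the mean of three biological replicates.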

ChaGo-K-1 = experiment: Antiproliferative activity against human ChaGo-K-1 cells after 10 days; format: functional, cell-based; conditions: ChaGo-K-1, 240 h
Outline: (§2)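 10-day 2D proliferation screen of a broad cancer cell panel (about 240 lines, Eurofins Oncopanel). All lines were mycoplasma negative and STR verified. Compounds were dosed up to a top concentration of 10 μM or 25 μM, depending on the inhibitor. Anti-proliferative IC50 values are the average of three biological replicates.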

786-0 = experiment: Antiproliferative activity against human 786-0 cells after 10 days; format: functional, cell-based; conditions: 786-0, 240 h; outline: as §1
Hs 294T = experiment: Antiproliferative activity against human Hs 294T cells after 10 days; format: functional, cell-based; conditions: 240 h; outline: as §2
SW 954 = experiment: Antiproliferative activity against human SW 954 cells after 10 days; format: functional, cell-based; conditions: SW 954, 240 h
ARH-77 = experiment: Antiproliferative activity against human ARH-77 cells after 10 days; format: functional, cell-based; conditions: ARH-77, 240 h; outline: as §1
LNCaP = experiment: Antiproliferative activity against human LNCaP cells after 10 days; format: functional, cell-based; conditions: 240 h
Outline: (§3)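 Broad cancer cell line panel (Eurofins Oncopanel, about 240 lines; mycoplasma negative, STR verified) grown in 2D culture and exposed to compound in a 10-day proliferation assay. The top concentration was 10 μM for the SMYD2 inhibitor series and 25 μM for the SMYD3 inhibitor. The proliferative IC50 is taken from concentration-response data, each value the mean of three biological replicates.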

NCI-H446 = experiment: Antiproliferative activity against human NCI-H446 cells after 10 days; format: functional, cell-based; conditions: NCI-H446, 240 h; outline: as §3
647-V = experiment: Antiproliferative activity against human 647-V cells after 10 days; format: functional, cell-based; conditions: 240 h
Outline: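 Tested in the Eurofins Oncopanel of about 240 cancer cell lines, all mycoplasma-negative and STR-verified. Cells were exposed to compound for 10 days in 2D culture, and a proliferative IC50 was derived from the concentration series. The highest concentration tested was 10 μM in the SMYD2 inhibitor screen and 25 μM in the SMYD3 inhibitor screen. Values are means of three biological replicates.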

DB = experiment: Antiproliferative activity against human DB cells after 10 days; format: functional, cell-based; conditions: 240 h; outline: as §2
MeWo = experiment: Antiproliferative activity against human MeWo cells after 10 days; format: functional, cell-based; conditions: 240 h; outline: as §3
U-266 = experiment: Antiproliferative activity against human U266B1 cells after 10 days; format: functional, cell-based; conditions: U-266, 240 h
5637 = experiment: Antiproliferative activity against human 5637 cells after 10 days; format: functional, cell-based; conditions: Homo sapiens, 5637, 240 h; outline: as §1
MDA-MB-453 = experiment: Antiproliferative activity against human MDA-MB-453 cells after 10 days; format: functional, cell-based; conditions: MDA-MB-453, 240 h
Outline: (§4)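 Cell lines run in the Eurofins Oncopanel broad cancer panel, all mycoplasma-negative and STR-verified. Cells were exposed to a compound concentration series in a 10-day proliferation assay, and an anti-proliferative IC50 was derived. Values are the mean of three biological replicates.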

ACHN = experiment: Antiproliferative activity against human ACHN cells after 10 days; format: functional, cell-based; conditions: 240 h; outline: as §1
L-428 = experiment: Antiproliferative activity against human L-428 cells after 10 days; format: functional, cell-based; conditions: L-428, 240 h; outline: as §3
UMUC3 = experiment: Antiproliferative activity against human UM-UC-3 cells after 10 days; format: functional, cell-based; conditions: UMUC3, 240 h
ES-2 = experiment: Antiproliferative activity against human ES2 cells after 10 days; format: functional, cell-based; conditions: ES-2, 240 h; outline: as §2
SW480 = experiment: Antiproliferative activity against human SW480 cells after 10 days; format: functional, cell-based; conditions: SW480, 240 h
BXPC-3 = experiment: Antiproliferative activity against human BXPC-3 cells after 10 days; format: functional, cell-based; conditions: BXPC-3, 240 h; outline: as §1
SW-620 = experiment: Antiproliferative activity against human SW620 cells after 10 days; format: functional, cell-based; conditions: SW-620, 240 h
LS174T = experiment: Antiproliferative activity against human LS174T cells after 10 days; format: functional, cell-based; conditions: 240 h; outline: as §3
[1] = Antiproliferative activity against human SW579 cells after 10 days; format: functional, cell-based; conditions: SW579, 240 h
CRO-AP2 = experiment: Antiproliferative activity against human CRO-AP2 cells after 10 days; format: functional, cell-based; conditions: CRO-AP2, 240 h; outline: as §2
SNU-16 = experiment: Antiproliferative activity against human SNU-16 cells after 10 days; format: functional, cell-based; conditions: SNU-16, 240 h
Calu-1 = experiment: Antiproliferative activity against human Calu-1 cells after 10 days; format: functional, cell-based; conditions: Calu-1, 240 h; outline: as §2
YAPC = experiment: Antiproliferative activity against human YAPC cells after 10 days; format: functional, cell-based; conditions: 240 h
A 172 = experiment: Antiproliferative activity against human A-172 cells after 10 days; format: functional, cell-based; conditions: A 172, 240 h; outline: as §1
769-P = experiment: Antiproliferative activity against human 769-P cells after 10 days; format: functional, cell-based; conditions: 240 h; outline: as §1
U-87 MG = experiment: Antiproliferative activity against human U-87MG cells after 10 days; format: functional, cell-based, U-87MG ATCC; conditions: 240 h
SCaBER = experiment: Antiproliferative activity against human SCaBER cells after 10 days; format: functional, cell-based; conditions: 240 h
CHL-1 = experiment: Antiproliferative activity against human CHL-1 cells after 10 days; format: functional, cell-based; conditions: CHL-1, 240 h; outline: as §1
TCC-SUP = experiment: Antiproliferative activity against human TCC-SUP cells after 10 days; format: functional, cell-based; conditions: 240 h
SW684 = experiment: Antiproliferative activity against human SW684 cells after 10 days; format: functional, cell-based; conditions: SW684, 240 h
CCF-STTG1 = experiment: Antiproliferative activity against human CCF-STTG1 cells after 10 days; format: functional, cell-based; conditions: CCF-STTG1, 240 h; outline: as §4
Caov-3 cell line = experiment: Antiproliferative activity against human Caov-3 cells after 10 days; format: functional, cell-based; conditions: Caov-3, 240 h; outline: as §2
[2] = Antiproliferative activity against human OCUG-1 cells after 10 days; format: functional, cell-based; conditions: OCUG-1, 240 h; outline: as §3
DK-MG = experiment: Antiproliferative activity against human DK-MG cells after 10 days; format: functional, cell-based; conditions: 240 h; outline: as §2
CAL-27 = experiment: Antiproliferative activity against human CAL-27 cells after 10 days; format: functional, cell-based; conditions: CAL-27, 240 h; outline: as §1
A673 = experiment: Antiproliferative activity against human A673 cells after 10 days; format: functional, cell-based; conditions: A673, 240 h; outline: as §1
U138-MG = experiment: Antiproliferative activity against human U138-MG cells after 10 days; format: functional, cell-based; conditions: 240 h
COLO 201 = experiment: Antiproliferative activity against human COLO201 cells after 10 days; format: functional, cell-based; conditions: COLO 201, 240 h; outline: as §2
NCI-H69 = experiment: Antiproliferative activity against human NCI-H69 cells after 10 days; format: functional, cell-based; conditions: NCI-H69, 240 h; outline: as §3
[3] = Antiproliferative activity against human RKOAS451 cells after 10 days; format: functional, cell-based; conditions: RKOAS451, 240 h; outline: as §3
Ramos = experiment: Antiproliferative activity against human Ramos cells after 10 days; format: functional, cell-based; conditions: 240 h
BPH-1 = experiment: Antiproliferative activity against human BPH-1 cells after 10 days; format: functional, cell-based; conditions: BPH-1, 240 h; outline: as §1
[4] = Antiproliferative activity against human KHOS-240S cells after 10 days; format: functional, cell-based; conditions: 240 h; outline: as §3
HCT-116 = experiment: Antiproliferative activity against human HCT-116 cells after 10 days; format: functional, cell-based; conditions: HCT-116, 240 h; outline: as §2

Work on `Cc1cn(CCN2CCN(c3ccccc3-c3cc(C#N)cc(C(=O)NCCCN4CCCC4)c3)CC2)c2ccccc12` yielded an IC50 (A-431) of 6.35 µM, an IC50 (ChaGo-K-1) of 1230 nM and an IC50 (786-0) of 2100 nM. It also gave an IC50 (Hs 294T) of 2480 nM, an IC50 (SW 954) of 4.07 µM and an IC50 (ARH-77) of 780 nM. For the same compound, the IC50 (LNCaP) was 3.44 µM, the IC50 (NCI-H446) was 3.16 µM and the IC50 (647-V) was 1480 nM. The IC50 (DB) was 1170 nM, the IC50 (MeWo) was 1980 nM and the IC50 (U-266) was 1260 nM. It also gave an IC50 5637 of 6.75 µM, an IC50 (MDA-MB-453) of 1500 nM and an IC50 (ACHN) of 3.21 µM. The IC50 (L-428) was 1490 nM, the IC50 (UMUC3) was 2910 nM and the IC50 (ES-2) was 1320 nM. For the same compound, the IC50 (SW480) was 2150 nM, the IC50 (BXPC-3) was 2870 nM and the IC50 (SW-620) was 3.08 µM. The IC50 (LS174T) was 1470 nM, the IC50 [1] was 2980 nM and the IC50 (CRO-AP2) was 2260 nM. It also gave an IC50 (SNU-16) of 993 nM, an IC50 (Calu-1) of 2850 nM and an IC50 (YAPC) of 2870 nM. The IC50 (A 172) was 1960 nM, the IC50 (769-P) was 2760 nM and the IC50 (U-87 MG) was 2850 nM. The IC50 (SCaBER) was 1500 nM, the IC50 (CHL-1) was 2570 nM and the IC50 (TCC-SUP) was 2260 nM. The IC50 (SW684) was 5.75 µM, the IC50 (CCF-STTG1) was 5.82 µM and the IC50 (Caov-3 cell line) was 2600 nM. For the same compound, the IC50 [2] was 2340 nM, the IC50 (DK-MG) was 6.42 µM and the IC50 (CAL-27) was 2520 nM. For the same compound, the IC50 (A673) was 2030 nM, the IC50 (U138-MG) was 4.54 µM and the IC50 (COLO 201) was 1060 nM. The IC50 (NCI-H69) was 2740 nM, the IC50 [3] was 1110 nM and the IC50 (Ramos) was 1040 nM. The IC50 (BPH-1) was 3.49 µM, the IC50 [4] was 1310 nM and the IC50 (HCT-116) was 2660 nM.

Compound `O=C(NC1CN(Cc2cnn(Cc3ccccc3)c2)C1)c1cn(C2CC2)nn1` has an IC50 (A-431) greater than 10 µM, an IC50 (ChaGo-K-1) greater than 10000 nM and an IC50 (786-0) greater than 10000 nM. The IC50 (Hs 294T) was greater than 10000 nM, the IC50 (SW 954) was greater than 10 µM and the IC50 (ARH-77) was greater than 10000 nM. The IC50 (LNCaP) was greater than 10 µM, the IC50 (NCI-H446) was greater than 10 µM and the IC50 (647-V) was greater than 10000 nM. For the same compound, the IC50 (DB) was 663 nM, the IC50 (MeWo) was greater than 10000 nM and the IC50 (U-266) was greater than 10000 nM. For the same compound, the IC50 5637 was greater than 10 µM, the IC50 (MDA-MB-453) was greater than 10000 nM and the IC50 (ACHN) was greater than 10 µM. The IC50 (L-428) was 2610 nM, the IC50 (UMUC3) was greater than 10000 nM and the IC50 (ES-2) was greater than 10000 nM. The IC50 (SW480) was greater than 10000 nM, the IC50 (BXPC-3) was greater than 10000 nM and the IC50 (SW-620) was greater than 10 µM. For the same compound, the IC50 (LS174T) was greater than 10000 nM, the IC50 [1] was greater than 10000 nM and the IC50 (CRO-AP2) was 75 nM. It also gave an IC50 (SNU-16) greater than 10000 nM, an IC50 (Calu-1) greater than 10000 nM and an IC50 (YAPC) greater than 10000 nM. It also gave an IC50 (A 172) greater than 10000 nM, an IC50 (769-P) greater than 10000 nM and an IC50 (U-87 MG) greater than 10000 nM. It also gave an IC50 (SCaBER) greater than 10000 nM, an IC50 (CHL-1) greater than 10000 nM and an IC50 (TCC-SUP) greater than 10000 nM. For the same compound, the IC50 (SW684) was greater than 10 µM, the IC50 (CCF-STTG1) was greater than 10 µM and the IC50 (Caov-3 cell line) was greater than 10000 nM. For the same compound, the IC50 [2] was greater than 10000 nM, the IC50 (DK-MG) was greater than 10 µM and the IC50 (CAL-27) was greater than 10000 nM. For the same compound, the IC50 (A673) was greater than 10000 nM, the IC50 (U138-MG) was greater than 10 µM and the IC50 (COLO 201) was greater than 10000 nM. For the same compound, the IC50 (NCI-H69) was greater than 10000 nM, the IC50 [3] was greater than 10000 nM and the IC50 (Ramos) was greater than 10000 nM. The IC50 (BPH-1) was greater than 10 µM, the IC50 [4] was greater than 10000 nM and the IC50 (HCT-116) was greater than 10000 nM.
